One block for each molecule: values may come before it. Active and inactive are the calls of the source. The calls are words filed in the database; no cut-off is given here.
Experiments:
Canis familiaris [1] = species: Canis familiaris; experiment: Renal blood flow was measured in dogs; Highly significant activity; type: functional, organism-based; settings: Canis lupus familiaris; Kidney
Canis familiaris [2] = species: Canis familiaris; experiment: Renal vascular resistance was calculated as the ratio of the mean arterial blood pressure / mean renal blood flow; Highly significant activity; type: functional, organism-based; settings: Canis lupus familiaris
Canis familiaris [3] = experiment: Compound was evaluated for determining renal vascular resistance(iv) in dogs; type: functional, Canis lupus familiaris
Method in brief: (§1)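 Secondary renal screen in anesthetized dogs: cumulative dose-response by infusing drug at progressively increasing rates, 5 min per dose level. RVR ED15 is the average minimum cumulative dose lowering RVR by 15%; maximum effect is the average maximum % fall in RVR. Selectivity ratios are separations between RVR ED15 and doses giving 30% change in iliac vascular resistance, 20% in MABP, 20% in HR.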

Canis familiaris [4] = species: Canis familiaris; experiment: Compound was evaluated for average maximum percent decrease in renal vascular resistance in dogs; type: functional, Canis lupus familiaris; method in brief: as §1
Rattus norvegicus [5] = species: Rattus norvegicus; experiment: Central dopaminergic activity against contralateral rotation(500) in lesioned rats; type: functional
Method in brief: (§2)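 Rats with substantia nigra lesions scored for contralateral rotation after intraperitoneal dosing (routine), oral dosing for selected compounds, or intracaudal administration for intrinsic activity. RD500 and RD1000 are the minimum doses giving 500 and 1000 turns, respectively, in 2 h.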

Rattus norvegicus [6] = experiment: Central dopaminergic activity for minimum concentration which produced 500 rotations at the dose of 10 mg/kg (i.p.) in 2 h; I=Inactive; type: functional, organism-based; set-up: dose 10 mg/kg; method in brief: as §2
[7] = Selectivity ratio of compound as ED15 relative to heart rate(HR) ED20; type: functional; method in brief: as §1
[8] = Selectivity ratio of compound as ratio of ED15 relative to mean arterial blood pressure(MABP) ED20; type: functional; method in brief: as §1
[9] = Selectivity ratio of Compound as ratio of ED15 relative to iliac vascular resistance(IVR) ED30; type: functional; method in brief: as §1
Canis familiaris [10] = species: Canis familiaris; experiment: Renal blood flow was measured in dogs; I=Inactive; type: functional, organism-based; settings: Canis lupus familiaris; Kidney
Canis familiaris [11] = species: Canis familiaris; experiment: Renal vascular resistance was calculated as the ratio of the mean arterial blood pressure / mean renal blood flow; I=Inactive; type: functional, organism-based; settings: Canis lupus familiaris
Rattus norvegicus [12] = experiment: Central dopaminergic activity for minimum concentration which produced 500 rotations at the dose of 2.0 mg/kg (i.p.) in 2 h; type: functional; settings: route intraperitoneal; method in brief: as §2
Rattus norvegicus [13] = experiment: Central dopaminergic activity against contralateral rotation(1000) in lesioned rats at the dose of 6.0 mg/kg (p.o.) in 2 h; type: functional; settings: route oral
Method in brief: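 Oral dosing in rats with substantia nigra lesions, scoring contralateral rotations. RD1000 is the minimum dose producing 1000 turns in 2 h.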

Canis familiaris [14] = species: Canis familiaris; experiment: Renal blood flow was measured in dogs; Significant activity; type: functional, organism-based; settings: Canis lupus familiaris; Kidney
Rattus norvegicus [15] = experiment: Central dopaminergic activity for minimum concentration which produced 500 rotations(ip); type: functional; method in brief: as §2
Rattus norvegicus [16] = species: Rattus norvegicus; experiment: Adenylase cyclase activity in rat striatal membranes; type: functional, organism-based, Membrane; settings: Striatum
Rattus norvegicus [17] = species: Rattus norvegicus; experiment: Central dopaminergic activity against contralateral rotation(500) in lesioned rats(ic); type: functional; method in brief: as §2
Rattus norvegicus [18] = experiment: Central dopaminergic activity for minimum concentration which produced 500 rotations(ip) in 2 h; type: functional; method in brief: as §2

Compound: CS(=O)(=O)O.Oc1ccc(C2CNCCc3c2cc(O)c(O)c3Cl)cc1 (stereo unspecified) [FENOLDOPAM MESYLATE]
- RBF (Canis familiaris [1]): Highly significant activity
- RVR (Canis familiaris [2]): Significant activity
- RVR ED15 (Canis familiaris [3]): 0.0003 mg/kg
- Decrease RVR (Canis familiaris [4]): 59%
- RD500 (Rattus norvegicus [5]): 0.5 ug rat-1
- RD500 (Rattus norvegicus [6]): inactive
- Ratio [7]: >6072
- Ratio [8]: >6072
- Ratio [9]: > 6070

Compound: Br.CN1CCc2c(cc(O)c(O)c2Cl)C(c2cccc(C(F)(F)F)c2)C1 (stereo unspecified)
- RBF (Canis familiaris [10]): inactive
- RVR (Canis familiaris [11]): inactive
- RD500 (Rattus norvegicus [12]): 594 turns/2 h
- RD1000 (Rattus norvegicus [13]): 296 turns/2 h

Compound: Cl.Oc1cc2c(c(Cl)c1O)CCN(Cc1ccc(C(F)(F)F)cc1)CC2c1ccccc1 (stereo unspecified)
- RBF (Canis familiaris [14]): Significant activity
- RVR (Canis familiaris [11]): inactive
- RD500 (Rattus norvegicus [15]): 455 turns/2 h

- EC50 (Rattus norvegicus [16]): 600 nM
Compound: CN1CCc2c(cc(O)c(O)c2Cl)C(c2ccccc2)C1.Cl (stereo unspecified)
- RBF (Canis familiaris [14]): Significant activity
- RVR (Canis familiaris [2]): Significant activity
- RD500 (Rattus norvegicus [17]): 0.32 ug rat-1
- RD500 (Rattus norvegicus [18]): 0.03 mg/kg

Reference: ChEMBL document CHEMBL1122032, “Dopaminergic activity of substituted 6-chloro-1-phenyl-2,3,4,5-tetrahydro-1H-3-benzazepines” (J Med Chem, 1982)
